Measurements taken from ChEMBL document CHEMBL3259569 (J Med Chem, 2014).
The source made the active and inactive calls. No cut-off for these calls is given here.

Assays:
[1] = AUC (0 to infinity) in ICR mouse at 2 mg/kg, iv by LC-MS/MS analysis; format: ADME, organism-based; set-up: time infinity, dose 2 mg/kg, route intravenous; settings: plasma
TSGH = experiment: Cytotoxicity against human TSGH cells by MTT assay; format: functional, cell-based
[2] = Cmax in ICR mouse at 10 mg/kg, po by LC-MS/MS analysis; format: ADME, organism-based; set-up: dose 10 mg/kg, route oral; settings: in vivo
MCF7 = experiment: Cytotoxicity against human MCF7 cells by MTT assay; format: functional, cell-based
[3] = Volume of distribution at steady state in ICR mouse at 2 mg/kg, iv by LC-MS/MS analysis; format: ADME, organism-based; set-up: dose 2 mg/kg, route intravenous; settings: in vivo, read-out: Vdss
[4] = Half life in ICR mouse at 10 mg/kg, po by LC-MS/MS analysis; format: ADME, organism-based; set-up: dose 10 mg/kg, route oral; settings: in vivo
Histone deacetylase 8 = biological target: T1, Histone deacetylase 8 (Homo sapiens, UniProt Q9BY41); experiment: Inhibition of HDAC8 (unknown origin) by fluorescence assay
T1 sequence (Q9BY41 whole entry): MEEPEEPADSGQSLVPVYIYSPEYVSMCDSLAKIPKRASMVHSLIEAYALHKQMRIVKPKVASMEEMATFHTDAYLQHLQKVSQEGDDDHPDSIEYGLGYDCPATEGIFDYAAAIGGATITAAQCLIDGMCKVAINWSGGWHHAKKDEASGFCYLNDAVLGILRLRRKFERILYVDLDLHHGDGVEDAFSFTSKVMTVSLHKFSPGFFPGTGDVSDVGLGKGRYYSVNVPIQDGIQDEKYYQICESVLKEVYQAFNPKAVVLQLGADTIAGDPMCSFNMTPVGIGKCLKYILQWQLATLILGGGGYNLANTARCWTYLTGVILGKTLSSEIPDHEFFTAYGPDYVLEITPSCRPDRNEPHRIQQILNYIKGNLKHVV
How it was run: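 Run by a contract testing lab. Compounds were dissolved in DMSO and tested in 10-dose IC50 mode, using 3-fold serial dilution starting at 10 μM. IC50 was taken from the dose series.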

HCT-116 [5] = experiment: Antitumor activity against human HCT116 cells xenografted in po dosed nude athymic mouse assessed as tumor growth inhibition after 2 to 16 days; format: functional, organism-based
HCT-116 [6] = experiment: Cytotoxicity against p53 knock down human HCT116 cells at 0.1 to 3 uM after 72 hrs by MTT assay; format: functional, cell-based
[7] = biological target: T2, Protein deacetylase HDAC6 (Homo sapiens, UniProt Q9UBN7); experiment: Inhibition of HDAC6 (unknown origin) using RHKK(Ac) (379 to 382) p53 peptide as substrate by fluorescence assay
T2 sequence (Q9UBN7 whole entry): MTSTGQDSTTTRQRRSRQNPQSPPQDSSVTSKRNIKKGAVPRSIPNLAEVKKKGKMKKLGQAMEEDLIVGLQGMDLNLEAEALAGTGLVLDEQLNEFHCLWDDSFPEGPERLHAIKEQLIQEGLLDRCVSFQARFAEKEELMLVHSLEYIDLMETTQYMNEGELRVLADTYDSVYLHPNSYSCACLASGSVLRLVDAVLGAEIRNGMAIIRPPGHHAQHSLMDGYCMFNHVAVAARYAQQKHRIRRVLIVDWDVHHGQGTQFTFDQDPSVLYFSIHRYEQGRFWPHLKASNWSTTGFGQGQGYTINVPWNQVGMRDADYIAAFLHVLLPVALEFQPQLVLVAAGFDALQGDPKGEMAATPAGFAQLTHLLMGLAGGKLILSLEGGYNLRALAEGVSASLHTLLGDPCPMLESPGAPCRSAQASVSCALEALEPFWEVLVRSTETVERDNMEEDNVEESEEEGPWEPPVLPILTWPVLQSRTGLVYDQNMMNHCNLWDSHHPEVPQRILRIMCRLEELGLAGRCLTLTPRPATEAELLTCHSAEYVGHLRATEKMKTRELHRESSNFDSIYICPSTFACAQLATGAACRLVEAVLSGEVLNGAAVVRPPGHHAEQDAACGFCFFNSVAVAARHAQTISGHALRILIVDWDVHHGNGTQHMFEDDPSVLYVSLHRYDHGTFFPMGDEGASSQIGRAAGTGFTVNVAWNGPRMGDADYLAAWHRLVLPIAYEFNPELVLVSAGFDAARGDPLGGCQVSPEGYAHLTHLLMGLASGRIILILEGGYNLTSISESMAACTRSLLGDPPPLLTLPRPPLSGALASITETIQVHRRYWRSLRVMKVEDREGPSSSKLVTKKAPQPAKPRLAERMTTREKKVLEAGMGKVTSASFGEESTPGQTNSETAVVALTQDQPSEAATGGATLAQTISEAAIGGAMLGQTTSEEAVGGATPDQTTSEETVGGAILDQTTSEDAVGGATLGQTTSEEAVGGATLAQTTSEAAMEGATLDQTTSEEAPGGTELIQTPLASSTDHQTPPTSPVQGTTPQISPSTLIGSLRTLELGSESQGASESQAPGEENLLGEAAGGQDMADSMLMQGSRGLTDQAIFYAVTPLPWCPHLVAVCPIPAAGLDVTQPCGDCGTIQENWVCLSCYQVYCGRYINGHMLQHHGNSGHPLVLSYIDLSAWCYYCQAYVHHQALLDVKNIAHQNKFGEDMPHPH

[8] = Cytotoxicity against human H460 cells by MTT assay; format: functional, cell-based; settings: NCI-H460
How it was run: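 Antiproliferative IC50 in H460 cells; mean ± SD of at least three independent experiments.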

HCT-116 [9] = experiment: Induction of apoptosis in human HCT116 cells assessed as PARP cleavage after 24 hrs by Western blotting analysis; format: functional, cell-based
How it was run: (§1)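 HCT116 cells treated with indicated concentrations for 24 h; lysates probed by Western blot for caspase 3 and PARP cleavage.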

[10] = Tmax in ICR mouse at 10 mg/kg, po by LC-MS/MS analysis; format: ADME, organism-based; set-up: dose 10 mg/kg, route oral; settings: in vivo
HCT-116 [11] = experiment: Anticancer activity against human HCT116 cells assessed as disruption of 3-dimensional spheroid structure after 72 hrs by phase-contrast light microscopic analysis; format: functional, cell-based
How it was run: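 HCT116 cells (4 × 10^3/well) grown 5 days in semisolid GFR-Matrigel/10% FBS-DMEM (1:1) to form 3D spheres, then exposed to compound for 72 h; sphere structure examined by phase-contrast light microscopy.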

HCT-116 [12] = experiment: Antitumor activity against human HCT116 cells xenografted in nude athymic mouse assessed as tumor growth inhibition at 25 mg/kg/day, po after 2 to 16 days relative to control; format: functional; settings: read-out: TGI
HCT-116 [13] = experiment: Induction of apoptosis in human HCT116 cells assessed as PARP cleavage at 3 uM after 24 hrs by Western blotting analysis in presence of Z-VAD-FMK; format: functional, cell-based
How it was run: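 HCT116 cells treated 24 h with 3 μM compound with or without 20 μM z-VAD-fmk pan-caspase inhibitor; caspase 3 and PARP assessed by Western blot.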

HT-29 = experiment: Cytotoxicity against human HT-29 cells by MTT assay; format: functional, cell-based
[14] = Cytotoxicity against human HONE1 cells by MTT assay; format: functional, cell-based
KB = experiment: Cytotoxicity against human KB cells by MTT assay; format: functional, cell-based
[15] = Cytotoxicity against human MKN45 cells by MTT assay; format: functional, cell-based; settings: MKN-45
HCT-116 [16] = experiment: Induction of apoptosis in human HCT116 cells assessed as caspase-3 activation after 24 hrs by Western blotting analysis; format: functional, cell-based; how it was run: as §1
[17] = Clearance in ICR mouse at 2 mg/kg, iv by LC-MS/MS analysis; format: ADME, organism-based; set-up: dose 2 mg/kg, route intravenous; settings: in vivo

AUC(0-inf) [1]: 289 ng·h/mL
Cmax [2]: 409 ng/mL
Vd [3]: 9.8 L/kg
half-life [4]: 2.4 h
IC50 (Histone deacetylase 8): 1390 nM
IC50 [7]: 5.2 nM
Tmax [10]: 0.3 h
clearance [17]: 127 mL/min/kg
SMILES: O=C(/C=C/c1cccc(S(=O)(=O)n2ccc3cccnc32)c1)NO
IC50 (TSGH): 2100 nM
IC50 (MCF7): 1330 nM
TGI (HCT-116 [5]): Dose-dependent effect
Activity (HCT-116 [6]): inactive
IC50 [8]: 570 nM
Activity (HCT-116 [9]): Dose-dependent effect
Activity (HCT-116 [11]): Dose-dependent effect
inhibition in vivo at 25 mg/kg/day (HCT-116 [12]): 55.8%
Activity (HCT-116 [13]): inactive
IC50 (HT-29): 1240 nM
IC50 [14]: 1200 nM
IC50 (KB): 760 nM
IC50 [15]: 2510 nM
Activity (HCT-116 [16]): Dose-dependent effect
